Measurements: ChEMBL document CHEMBL1123252, “Design and synthesis of potent and specific renin inhibitors containing difluorostatine, difluorostatone, and related analogues” (J Med Chem, 1986)
Where a SMILES comes first, the peptide text is derived from it. [ ]: non-standard residue; d: D form. The star is where a group is joined. Ala(2H-imidazol-2-yl) = N[C@@H](CC1N=CC=N1)C(=O)O; Sta = CC(C)C[C@H](N)[C@@H](O)CC(=O)O; NHCH2(2-pyridyl) = c1ccc(CN*)nc1; Boc = CC(C)(C)OC(=O)*

Target: T1, Renin (Homo sapiens, UniProt P00797)
T1 sequence (P00797 whole entry): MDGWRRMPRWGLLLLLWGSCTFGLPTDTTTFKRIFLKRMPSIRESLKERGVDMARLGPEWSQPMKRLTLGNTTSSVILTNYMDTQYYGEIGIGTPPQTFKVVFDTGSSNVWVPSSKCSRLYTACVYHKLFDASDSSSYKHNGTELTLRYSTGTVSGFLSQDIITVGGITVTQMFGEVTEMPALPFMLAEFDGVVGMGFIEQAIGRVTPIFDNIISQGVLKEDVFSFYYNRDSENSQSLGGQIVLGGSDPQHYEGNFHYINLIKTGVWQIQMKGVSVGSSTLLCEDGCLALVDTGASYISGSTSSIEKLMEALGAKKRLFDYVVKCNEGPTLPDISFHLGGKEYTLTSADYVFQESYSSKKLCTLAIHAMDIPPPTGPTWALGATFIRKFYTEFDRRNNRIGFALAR
Assay: Inhibition of human plasma renin
Assay type: cell-free
In short: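 Lyophilized human plasma with 0.1% EDTA, plus phenylmethanesulfonyl fluoride and maleate buffer pH 6.0. Inhibitor given in 1% Tween 80 in water. Angiotensin I generated over 90 min at 37 °C and measured by radioimmunoassay kit. Percent inhibition taken versus control tubes. IC50 estimated graphically from 3-4 concentrations on semilog plot.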

| Structure (SMILES) | IC50 |
| --- | --- |
| CC[C@H](C)[C@H](NC(=O)C(F)(F)C(=O)[C@H](Cc1ccccc1)NC(=O)[C@H](CC1N=CC=N1)NC(=O)[C@H](Cc1ccccc1)NC(=O)OC(C)(C)C)C(=O)NCc1ccccn1 | 1.3 nM |
| CC[C@H](C)[C@H](NC(=O)C(F)(F)C(=O)[C@H](CC1CCCCC1)NC(=O)[C@H](CC1N=CC=N1)NC(=O)[C@H](Cc1ccccc1)NC(=O)OC(C)(C)C)C(=O)NCc1ccccn1 | 2.5 nM |
| CC[C@H](C)[C@H](NC(=O)C(F)(F)[C@H](O)[C@H](Cc1ccccc1)NC(=O)[C@H](CC1N=CC=N1)NC(=O)[C@H](Cc1ccccc1)NC(=O)OC(C)(C)C)C(=O)NCc1ccccn1 | 13 nM |
| CC[C@H](C)[C@H](NC(=O)C[C@H](O)[C@H](CC(C)C)NC(=O)[C@H](CC1N=CC=N1)NC(=O)[C@H](Cc1ccccc1)NC(=O)OC(C)(C)C)C(=O)NCc1ccccn1 (Boc-F[Ala(2H-imidazol-2-yl)][Sta]I-{NHCH2(2-pyridyl)}) | 1.7 nM |
| CC[C@H](C)[C@H](NC(=O)C(F)(F)[C@H](O)[C@H](CC1CCCCC1)NC(=O)[C@H](CC1N=CC=N1)NC(=O)[C@H](Cc1ccccc1)NC(=O)OC(C)(C)C)C(=O)NCc1ccccn1 | 0.57 nM |

Next, values leading:

| IC50 | Structure (SMILES) |
| --- | --- |
| 0.52 nM | CC[C@H](C)[C@H](NC(=O)C(F)(F)C(=O)[C@H](CC(C)C)NC(=O)[C@H](CC1N=CC=N1)NC(=O)[C@H](Cc1ccccc1)NC(=O)OC(C)(C)C)C(=O)NCc1ccccn1 |
| 12 nM | CC[C@H](C)[C@H](NC(=O)C(F)(F)[C@H](O)[C@H](CC(C)C)NC(=O)[C@H](CC1N=CC=N1)NC(=O)[C@H](Cc1ccccc1)NC(=O)OC(C)(C)C)C(=O)NCc1ccccn1 |
| 34 nM | CC[C@H](C)[C@H](NC(=O)CC(=O)[C@H](CC(C)C)NC(=O)[C@H](CC1N=CC=N1)NC(=O)[C@H](Cc1ccccc1)NC(=O)OC(C)(C)C)C(=O)NCc1ccccn1 |
| 730 nM | CC[C@H](C)[C@H](NC(=O)C(F)(F)[C@@H](O)[C@H](CC(C)C)NC(=O)[C@H](CC1N=CC=N1)NC(=O)[C@H](Cc1ccccc1)NC(=O)OC(C)(C)C)C(=O)NCc1ccccn1 |
